ChEMBL document CHEMBL5257157, “Biological evaluation of novel amidino substituted coumarin-benzazole hybrids as promising therapeutic agents” (RSC Med Chem, 2023)
pEC50, pIC50: −log10 of the molar value.

Experiments:
[1] = Cytotoxicity against dog MDCK cells assessed as inhibition of cell growth incubated for 72 hrs by CellTiter96 Aqueous One Solution cell proliferation assay; type: toxicity, cell-based, Canis lupus familiaris
Influenza A virus [2] = assay: Antiviral activity against influenza virus H1N1 infected in dog MDCK cells assessed as inhibition of virus-induced cytopathogenic effect incubated for 3 to 7 days by MTS assay; type: functional, organism-based
Influenza A virus [3] = assay: Antiviral activity against influenza virus H3N2 infected in dog MDCK cells assessed as inhibition of virus-induced cytopathogenic effect incubated for 3 to 7 days by MTS assay; type: functional, organism-based
Influenza B virus = assay: Antiviral activity against influenza B virus infected in dog MDCK cells assessed as inhibition of virus-induced cytopathogenic effect incubated for 3 to 7 days by MTS assay; type: functional, organism-based
[4] = Cytotoxicity against human HEL 299 cells assessed as inhibition of cell growth incubated for 72 hrs by CellTiter96 Aqueous One Solution cell proliferation assay; type: toxicity, cell-based
Huh-7 = assay: Cytotoxicity against human Huh-7 cells assessed as inhibition of cell growth incubated for 72 hrs by CellTiter96 Aqueous One Solution cell proliferation assay; type: functional
Human coronavirus 229E = assay: Antiviral activity against HCoV-229E infected in human HEL 299 cells assessed as inhibition of virus-induced cytopathogenic effect incubated for 3 to 7 days by MTS assay; type: functional, organism-based
Human coronavirus OC43 = assay: Antiviral activity against HCoV-OC43 infected in human HEL 299 cells assessed as inhibition of virus-induced cytopathogenic effect incubated for 3 to 7 days by MTS assay; type: functional, organism-based; settings: Betacoronavirus 1, HEL 299
[5] = Antiviral activity against HCoV-NL63 infected in human Huh-7 cells assessed as inhibition of virus-induced cytopathogenic effect incubated for 3 to 7 days by MTS assay; type: functional, cell-based; settings: Human coronavirus NL63, Huh-7
[6] = test system: Respiratory syncytial virus; assay: Antiviral activity against RSV infected in human HEL 299 cells assessed as inhibition of virus-induced cytopathogenic effect incubated for 3 to 7 days by MTS assay; type: functional, organism-based
Human alphaherpesvirus 1 = assay: Antiviral activity against HSV-1 KOS infected in human HEL 299 cells assessed as inhibition of virus-induced cytopathogenic effect incubated for 3 to 7 days by MTS assay; type: functional, organism-based; settings: Human alphaherpesvirus 1, KOS
Yellow fever virus = assay: Antiviral activity against Yellow fever virus 17D infected in human Huh-7 cells assessed as inhibition of virus-induced cytopathogenic effect incubated for 3 to 7 days by MTS assay; type: functional, organism-based
Zika virus = assay: Antiviral activity against Zika virus Mr776 infected in human Huh-7 cells assessed as inhibition of virus-induced cytopathogenic effect incubated for 3 to 7 days by MTS assay; type: functional, organism-based; settings: Mr776, Huh-7
Sindbis virus = assay: Antiviral activity against Sindbis virus infected in human Huh-7 cells assessed as inhibition of virus-induced cytopathogenic effect incubated for 3 to 7 days by MTS assay; type: functional, organism-based
[7] = Antioxidant activity assessed as ABTS radical scavenging activity incubated for 5 mins by absorbance based microplate reader analysis; type: functional
Method in brief: (§1)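 Pure compounds tested in three colorimetric antioxidant assays, each run alongside the reference BHT. […] ABTS: direct reaction with ABTS•+ radical cation, reported as IC50. DPPH: scavenging of the stable DPPH radical by proton or electron donation, reported as IC50. FRAP: reducing power, expressed as mmolFe2+/mmolC.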

[8] = Antioxidant activity assessed as DPPH radical scavenging activity incubated for 5 mins by absorbance based microplate reader analysis; type: functional; method in brief: as §1
[9] = Antioxidant activity assessed as reduction of Fe3+ complex to Fe2+ analogue by measuring mmolFe2+/mmolc by FRAP assay; type: functional; method in brief: as §1
LN-229 = assay: Antiproliferative activity against human LN-229 cells assessed as inhibition of cell growth incubated for 72 hrs by CellTiter96 Aqueous One Solution cell proliferation assay; type: functional, cell-based; settings: LN-229, 72 h
CAPAN-1 = assay: Antiproliferative activity against human CAPAN-1 cells assessed as inhibition of cell growth incubated for 72 hrs by CellTiter96 Aqueous One Solution cell proliferation assay; type: functional, cell-based; settings: CAPAN-1, 72 h
NCI-H460 = assay: Antiproliferative activity against human NCI-H460 cells assessed as inhibition of cell growth incubated for 72 hrs by CellTiter96 Aqueous One Solution cell proliferation assay; type: functional, cell-based; settings: NCI-H460, 72 h
[10] = Antiproliferative activity against human DND41 cells assessed as inhibition of cell growth incubated for 72 hrs by CellTiter96 Aqueous One Solution cell proliferation assay; type: functional, cell-based; settings: DND41, 72 h
HL-60 = assay: Antiproliferative activity against human HL-60 cells assessed as inhibition of cell growth incubated for 72 hrs by CellTiter96 Aqueous One Solution cell proliferation assay; type: functional, cell-based; settings: HL-60, 72 h
K562 = assay: Antiproliferative activity against human K562 cells assessed as inhibition of cell growth incubated for 72 hrs by CellTiter96 Aqueous One Solution cell proliferation assay; type: functional, cell-based; settings: K562, 72 h
Z-138 = assay: Antiproliferative activity against human Z138 cells assessed as inhibition of cell growth incubated for 72 hrs by CellTiter96 Aqueous One Solution cell proliferation assay; type: functional, cell-based; settings: Z-138, 72 h
CCRF-CEM = assay: Antiproliferative activity against human CEM cells assessed as inhibition of cell growth; type: functional, cell-based

| Compound | CC50 at 72 h [1] [µM] | pEC50 (Influenza A virus [2]) | pEC50 (Influenza A virus [3]) | pEC50 (Influenza B virus) | CC50 at 72 h [4] [µM] | CC50 (Huh-7) [µM] | pEC50 (Human coronavirus 229E) | pEC50 (Human coronavirus OC43) | pEC50 [5] | pEC50 [6] | pEC50 (Human alphaherpesvirus 1) | pEC50 (Yellow fever virus) | pEC50 (Zika virus) | pEC50 (Sindbis virus) | pIC50 [7] | pIC50 [8] | Activity [9] [mmol/mmol] | pIC50 (LN-229) | pIC50 (CAPAN-1) | pIC50 (NCI-H460) | also measured |
| --- | --- | --- | --- | --- | --- | --- | --- | --- | --- | --- | --- | --- | --- | --- | --- | --- | --- | --- | --- | --- | --- |
| CC(N)C12CC3CC(CC(C3)C1)C2 (configuration not stated) [RIMANTADINE] | > 100 | 5.30 | 7.30 | < 4.00 |  |  |  |  |  |  |  |  |  |  |  |  |  |  |  |  |  |
| O=c1oc2ccc(Br)cc2c(Cl)c1-c1nc2cc(C3=NCCN3)ccc2[nH]1 | 59 | 4.79 | < 4.00 | < 4.00 | 51.6 | 2.3 | < 4.00 | < 4.00 | < 4.00 | < 4.00 | < 4.00 | < 4.00 | < 4.00 | < 4.00 | 3.59 | 3.89 | 130 | 4.39 | 4.52 | < 4.00 | pIC50 [10]: 5.21; pIC50 (HL-60): 4.30; pIC50 (K562): 5.01; pIC50 (Z-138): 5.19 |
| CCN(CC)c1ccc2cc(-c3nc4cccnc4s3)c(=N)oc2c1 |  |  |  |  |  |  |  |  |  |  |  |  |  |  |  |  |  |  |  |  | pIC50 (CCRF-CEM): 6.77 |
| CCN(CC)c1ccc2cc(-c3nc4ccccc4[nH]3)c(=N)oc2c1 |  |  |  |  |  |  |  |  |  |  |  |  |  |  |  |  |  |  |  |  | pIC50 (CCRF-CEM): 7.23 |
| O=c1oc2ccccc2c(Cl)c1-c1nc2cc(C3=NCCN3)ccc2[nH]1 | 92.1 | < 4.00 | < 4.00 | < 4.00 | 99.5 | 85 | < 4.00 | < 4.00 | < 4.00 | < 4.00 | < 4.00 | < 4.00 | < 4.00 | < 4.00 | 3.43 | 3.36 | 35.1 | < 4.00 | 4.00 | < 4.00 | pIC50 [10]: 4.44; pIC50 (HL-60): 4.25; pIC50 (K562): < 4.00; pIC50 (Z-138): 4.30 |
| O=c1oc2ccc(Br)cc2c(Cl)c1-c1nc2cc(C3=NCCCN3)ccc2[nH]1 | > 100 | 4.36 | 4.29 | 5.05 | > 100 | > 100 | < 4.00 | 4.11 | < 4.00 | 4.13 | < 4.00 | 4.95 | 5.03 | 4.23 | 3.44 | 3.96 | 95.1 | < 4.00 | 4.27 | < 4.00 | pIC50 [10]: 4.31; pIC50 (HL-60): < 4.00; pIC50 (K562): 4.23; pIC50 (Z-138): 4.28 |
| CCC(CC)COC(=O)[C@H](C)N[P@](=O)(OC[C@H]1O[C@@](C#N)(c2ccc3c(N)ncnn23)[C@H](O)[C@@H]1O)Oc1ccccc1 [REMDESIVIR] |  |  |  |  | > 10 | > 10 | 7.22 | 7.22 | 7.52 | 7.52 |  | 5.21 | 6.15 | < 5.00 |  |  |  |  |  |  |  |
| Cc1cc(C(C)(C)C)c(O)c(C(C)(C)C)c1 [BUTYLATED HYDROXYTOLUENE] |  |  |  |  |  |  |  |  |  |  |  |  |  |  | 3.74 | 4.60 |  |  |  |  |  |
| CCN(CC)c1ccc2cc(-c3nc4ccc(C5=NCCN5)cc4s3)c(=O)oc2c1 | 64.2 | < 4.00 | < 4.00 | < 4.00 | > 100 | 54.2 | < 4.00 | 4.16 | < 4.00 | < 4.00 | 4.32 | < 4.00 | < 4.00 | < 4.00 | 2.66 |  | 2.84 | < 4.00 | 4.09 | < 4.00 | pIC50 [10]: 4.99; pIC50 (HL-60): < 4.00; pIC50 (K562): 4.18; pIC50 (Z-138): 4.95 |
